According to ChEMBL document CHEMBL4825662 (J Med Chem, 2021):
pEC50, pIC50: −log10 of the molar value. Values after ≈ are worked out from the molar mass of the structure shown.

Key:
Human orthopneumovirus [1] = assay: Antiviral activity against Respiratory syncytial virus A2 infected in African green monkey Vero cells by Plaque reduction assay; format: functional, organism-based
[2] = Cytotoxicity against African green monkey Vero cells by MTT assay; format: cell-based; conditions: chlorocebus sabaeus
Procedure, shortened: (§1)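 Viability was assessed by MTT after culture with compound at 0.01 nM to 100 μM, run in parallel with plaque reduction assays. Values are the average of at least two testing occasions.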

[3] = Apparent permeability of compound in wild type MDCK at 10 uM incubated for 1 hr by LC-MS/MS assay; format: ADME, Canis lupus familiaris; conditions: dog
[4] = Protein binding in rat plasma assessed as unbound fraction at 5 uM by LC-MS/MS analysis based equilibrium dialysis method; format: ADME, cell-free
[5] = Protein binding in dog plasma assessed as unbound fraction at 5 uM by LC-MS/MS analysis based equilibrium dialysis method; format: ADME, cell-free, Canis lupus familiaris
[6] = Protein binding in human plasma assessed as unbound fraction at 5 uM by LC-MS/MS analysis based equilibrium dialysis method; format: ADME, cell-free
[7] = Intrinsic clearance in Sprague-Dawley rat liver microsomes preincubated followed by NADPH addition and measured up to 45 mins by LC-MS/MS analysis; format: ADME, Microsome
[8] = Intrinsic clearance in Beagle dog liver microsomes preincubated followed by NADPH addition and measured up to 45 mins by LC-MS/MS analysis; format: ADME, Canis lupus familiaris, Microsome
[9] = Intrinsic clearance in human liver microsomes preincubated followed by NADPH addition and measured up to 45 mins by LC-MS/MS analysis; format: ADME, Microsome
[10] = Cytotoxicity against human HepG2 cells by MTT assay; format: cell-based; procedure, shortened: as §1
Human orthopneumovirus [11] = assay: Antiviral activity against Respiratory syncytial virus A2 infected in human Huh7 cells by Plaque reduction assay; format: functional, organism-based; conditions: A2, Huh-7
Procedure, shortened: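 Huh-7 cells were infected with RSV strain A2 in the presence of compound. Values are the average of at least two testing occasions.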

[12] = Half life in Sprague-Dawley rat liver microsomes preincubated followed by NADPH addition and measured up to 45 mins by LC-MS/MS analysis; format: ADME, Microsome
[13] = Half life in Beagle dog liver microsomes preincubated followed by NADPH addition and measured up to 45 mins by LC-MS/MS analysis
[14] = Half life in human liver microsomes preincubated followed by NADPH addition and measured up to 45 mins by LC-MS/MS analysis; format: ADME, Microsome
[15] = Clearance in CD1 mouse at 1 mg/kg, iv measured after 0.083 to 24 hrs by UHPLC-TOF method; format: ADME, organism-based; conditions: in vivo, time 0.083-24 hrs
[16] = Volume of distribution at steady state in CD1 mouse at 1 mg/kg, iv measured after 0.083 to 24 hrs by UHPLC-TOF method; format: ADME, organism-based; conditions: in vivo, time 0.083-24 hrs, read-out: Vdss
Procedure, shortened: (§2)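 Male CD-1 mice, acclimatized and individually housed, dosed IV and PO as amorphous-solid suspension. Terminal cardiac-puncture blood into heparinized tubes on wet ice, centrifuged at 4 °C within 15 min; plasma snap-frozen at −20 °C. IV arm sampled 2 min–24 h, oral arm 5 min–24 h. Plasma analysed by UHPLC-quadrupole-TOF MS.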

[17] = Thermodynamic solubility in PBS at 1 to 100 uM at pH 7.4 by HPLC-UV method; format: physicochemical; conditions: dose 1-100 µM, read-out: Therm_solubility
[18] = Apparent permeability across apical to basolateral side in MDCK-MDR1 cells at 10 uM measured at 60 mins by LC-MS/MS analysis; format: ADME, cell-based, Canis lupus familiaris; conditions: dog, MDCK-MDR1
[19] = Apparent permeability across basolateral side to apical side in MDCK-MDR1 cells at 10 uM measured at 60 mins by LC-MS/MS analysis; format: ADME, cell-based, Canis lupus familiaris; conditions: dog
[20] = Efflux ratio of apparent permeability in MDCK-MDR1 cells at 10 uM measured at 60 mins by LC-MS/MS analysis; format: ADME, cell-based, Canis lupus familiaris; conditions: dog, MDCK-MDR1
[21] = Half life in CD1 mouse at 10 mg/kg, po measured after 0.083 to 24 hrs by UHPLC-TOF method; format: ADME, organism-based; conditions: in vivo, time 0.083-24 hrs
[22] = Tmax in CD1 mouse at 10 mg/kg, po measured after 0.083 to 24 hrs by UHPLC-TOF method; format: ADME, organism-based; conditions: in vivo, time 0.083-24 hrs; procedure, shortened: as §2
[23] = Cmax in CD1 mouse at 10 mg/kg, po measured after 0.083 to 24 hrs by UHPLC-TOF method; format: ADME, organism-based; set-up: route oral, time 0.083-24 hrs, dose 10 mg/kg; conditions: in vivo
[24] = Oral bioavailability in CD1 mouse at 10 mg/kg measured after 0.03 to 24 hrs by UHPLC-TOF method; format: ADME, organism-based; conditions: in vivo, time 0.03-24 hrs; procedure, shortened: as §2
Fusion glycoprotein F0 = Fusion glycoprotein F0 (Human respiratory syncytial virus A (strain A2), UniProt P03420); assay: Inhibition of Respiratory syncytial virus fusion protein
Procedure, shortened: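 293T cells cotransfected with codon-optimized RSV A2 F plasmid and a GAL4-responsive luciferase reporter, mixed after 24 h with a second 293T population expressing GAL4-NF-κB transactivator. Threefold serial compound dilutions present during mixing; F-mediated fusion read as luciferase after 24 h. IC₅₀ averaged over at least two testing occasions.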

Human orthopneumovirus [25] = assay: Antiviral activity against Respiratory syncytial virus A2 by Plaque reduction assay; format: functional, organism-based
Procedure, shortened: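 Vero cells were infected with RSV A2 for 48 h with compound at 0.01 nM to 100 μM. Plaques were detected by immunostaining. Values are the average of at least two testing occasions.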

Chain of Fusion glycoprotein F0 (P03420 26-109 limits assumed): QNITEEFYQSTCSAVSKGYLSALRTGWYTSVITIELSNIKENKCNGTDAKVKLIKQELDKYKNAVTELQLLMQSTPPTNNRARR
Chain of Fusion glycoprotein F0 (P03420 137-574 limits assumed): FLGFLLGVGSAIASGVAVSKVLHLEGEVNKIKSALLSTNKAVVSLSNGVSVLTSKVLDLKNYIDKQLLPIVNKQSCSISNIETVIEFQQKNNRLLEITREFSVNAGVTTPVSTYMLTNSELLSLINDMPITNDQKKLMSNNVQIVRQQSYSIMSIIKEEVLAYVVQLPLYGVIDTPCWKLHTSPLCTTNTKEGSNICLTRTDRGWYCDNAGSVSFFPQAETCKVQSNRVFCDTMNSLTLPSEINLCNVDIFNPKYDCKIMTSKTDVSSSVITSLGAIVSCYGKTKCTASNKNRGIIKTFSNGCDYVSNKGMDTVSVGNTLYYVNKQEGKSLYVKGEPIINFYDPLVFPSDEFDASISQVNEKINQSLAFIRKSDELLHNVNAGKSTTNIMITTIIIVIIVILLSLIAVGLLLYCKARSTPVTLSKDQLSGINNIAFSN

Compound: CC(C)CCn1c(CN2C(=O)C3(CCCC3)c3ccccc32)nc2cc(CN)ccc21
- pEC50 (Human orthopneumovirus [1]): 6.24
- CC50 [2]: 9.94 µM

Compound: CC(C)CCn1c(CN2C(=O)C3(CC3)c3cc(F)ccc32)nc2cc(CN)ccc21
- pEC50 (Human orthopneumovirus [1]): 8.38
- CC50 [2]: 7.6 µM
- Papp at 1 h, 10 µM [3]: 7.3 ×10⁻⁶ cm/s
- fraction unbound at 5 µM [4]: 0.19
- fraction unbound at 5 µM [5]: 0.15
- fraction unbound at 5 µM [6]: 0.11
- Microsomal intrinsic clearance [7]: < 29 µL/min
- intrinsic clearance [8]: < 29 µL/min
- intrinsic clearance (CLint) [9]: 344 µL/min

Compound: O=C(O)c1ccc2c(c1)nc(CN1C(=O)C3(CC3)c3ccc(F)cc31)n2CCCC(F)(F)F
- pEC50 (Human orthopneumovirus [1]): 4.99
- CC50 [10]: > 25 µM

Compound: NCc1ccc2c(c1)nc(CN1C(=O)C3(CC3)c3ccc(F)cc31)n2CCCCO
- CC50 [10]: > 25 µM
- pEC50 (Human orthopneumovirus [11]): 8.44

Compound: NCc1ccc2c(c1)nc(CN1C(=O)C3(CC3)c3ccc(F)cc31)n2C1CCC(O)CC1 (centres undefined)
- Microsomal intrinsic clearance [7]: 9.4 µL/min
- intrinsic clearance [8]: 5.02 µL/min
- intrinsic clearance (CLint) [9]: 4.6 µL/min
- half-life [12]: 147 min
- half-life [13]: 276 min
- half-life [14]: 300 min
- clearance [15]: 82.7 mL/min/kg
- Vd [16]: 3.8 L/kg
- solubility thermodynamic [17]: 313 µM (≈ 136 µg/mL)
- Papp A→B at 1 h, 10 µM [18]: 0.1 ×10⁻⁶ cm/s
- Papp B→A at 1 h, 10 µM [19]: 2.8 ×10⁻⁶ cm/s
- efflux ratio at 1 h, 10 µM [20]: 21
- CC50 [10]: > 25 µM
- half-life [21]: 54 min
- Tmax [22]: 6 min
- Cmax [23]: 47.8 ng/mL
- bioavailability [24]: 4.4%
- pEC50 (Human orthopneumovirus [11]): 8.80

Compound: CS(=O)(=O)CCCn1c(CN2C(=O)C3(CC3)c3ccc(F)cc32)nc2cc(CN)ccc21
- Microsomal intrinsic clearance [7]: 3.63 µL/min
- intrinsic clearance [8]: 5.34 µL/min
- intrinsic clearance (CLint) [9]: 3.78 µL/min
- solubility thermodynamic [17]: 2600 µM (≈ 1180 µg/mL)
- Papp A→B at 1 h, 10 µM [18]: 0.24 ×10⁻⁶ cm/s
- Papp B→A at 1 h, 10 µM [19]: 0.79 ×10⁻⁶ cm/s
- efflux ratio at 1 h, 10 µM [20]: 3.26
- CC50 [10]: > 25 µM
- pEC50 (Human orthopneumovirus [11]): 8.24

Compound: CC(=O)N1CC2(C1)C(=O)N(Cc1nc3cc(CN)ccc3n1CCC(C)C)c1ccccc12
- pIC50 (Fusion glycoprotein F0): 8.96
- pEC50 (Human orthopneumovirus [25]): 8.66
